In test [1] the target is T1, Aurora kinase A (Homo sapiens, UniProt O14965).
T1 sequence (O14965 whole entry): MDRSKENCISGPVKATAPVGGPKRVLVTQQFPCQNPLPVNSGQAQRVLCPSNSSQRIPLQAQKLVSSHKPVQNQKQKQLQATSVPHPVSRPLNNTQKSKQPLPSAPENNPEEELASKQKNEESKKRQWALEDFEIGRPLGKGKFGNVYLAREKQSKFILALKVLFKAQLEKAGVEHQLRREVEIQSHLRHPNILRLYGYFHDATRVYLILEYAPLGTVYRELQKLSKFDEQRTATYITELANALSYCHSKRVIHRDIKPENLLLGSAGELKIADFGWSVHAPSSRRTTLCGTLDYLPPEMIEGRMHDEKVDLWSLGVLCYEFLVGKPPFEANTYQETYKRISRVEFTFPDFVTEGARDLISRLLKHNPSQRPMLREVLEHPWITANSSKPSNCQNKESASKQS
Kind of test: Binding affinity to Aurora kinase A catalytic domain by competition binding assay.

The target of test [2] is T2, Aurora kinase B (Homo sapiens, UniProt Q96GD4). In words: Binding affinity to Aurora kinase B catalytic domain by competition binding assay.
T2 sequence (Q96GD4 whole entry, the tested form may be a part): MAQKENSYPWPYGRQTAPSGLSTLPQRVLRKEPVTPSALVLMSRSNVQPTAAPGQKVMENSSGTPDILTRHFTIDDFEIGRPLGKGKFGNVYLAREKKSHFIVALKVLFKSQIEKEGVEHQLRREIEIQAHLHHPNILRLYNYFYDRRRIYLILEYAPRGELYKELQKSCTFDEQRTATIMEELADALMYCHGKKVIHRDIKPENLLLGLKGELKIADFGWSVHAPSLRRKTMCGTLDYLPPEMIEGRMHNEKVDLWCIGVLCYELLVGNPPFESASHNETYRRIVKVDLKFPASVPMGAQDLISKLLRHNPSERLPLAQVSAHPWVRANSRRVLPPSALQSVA
In test [3] the test system is HCT-116. Kind of test: Antiproliferative activity against human HCT116 cells after 72 hrs by BrdU-based ELISA. The test is classed as functional, cell-based. The note with it: HCT-116, 72 h. Summed up:
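HCT-116 cells in McCoy's 5A with 10% FBS and pen/strep, seeded 800 cells/well, left overnight at 37 °C, 5% CO2. Nine-point 3-fold serial dilutions in DMSO added for 72 h; BrdU colorimetric ELISA read at 450 and 690 nm. IC50 is the concentration halving proliferation; duplicate runs averaged.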
In general terms: In an ELISA, binding on a coated surface is turned into a signal by an enzyme label.

Test [4] concerns the target T2, Aurora kinase B. In words: Inhibition of Aurora kinase B-mediated histone H3 Ser10 phosphorylation in human HCT116 cells after 2 hrs by sandwich ELISA. It counts as cell-based, HCT-116. Summed up: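 HCT-116 cells seeded 4 × 10⁴/well, 4-6 h at 37 °C, then arrested overnight (16-18 h) with nocodazole at 66 ng/mL final. Treated 2 h with nine-point 3-fold dilutions in DMSO; lysed with phosphatase inhibitor, phospho-H3 (Ser10) sandwich ELISA read at 450 nm. IC50 = 50% inhibition of phosphorylation; duplicate runs averaged.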

pIC50, pKd: −log10 of the molar value.

On to `Cc1cc(Nc2nc(Sc3ccc(NC(=O)CN4CC[C@@H](S(=O)(=O)C(C)(C)C)C4)cc3)nn3cccc23)n[nH]1`, for which the pKd in test [1] was 8.40; in test [2], 8.37. For the same compound, the pIC50 in test [3] is 8.04; in test [4], 7.54.

For the compound `Cc1cc(Nc2nc(Sc3ccc(NC(=O)CN4CC[C@@H](O)C4)cc3)nn3cccc23)n[nH]1`, the pKd is 7.98 in test [1] and 8.18 in test [2]. Further, the pIC50 in test [3] is 7.13; in test [4], 6.99.

On to `Cc1cc(Nc2nc(Sc3ccc(NC(=O)CN4CC[C@@H](C(=O)NCCN5CCOCC5)C4)cc3)nn3cccc23)n[nH]1`, for which the pKd is 8.20 in test [1] and 8.54 in test [2]. Further, the pIC50 in test [3] was 7.72; in test [4], 7.20.

Regarding `Cc1cc(Nc2nc(Sc3ccc(NC(=O)CN4CC[C@H](C(=O)N5CCCC5)C4)cc3)nn3cccc23)n[nH]1`, the results for the pKd in test [1] and in test [2] were 8.00 and 8.72, respectively. The negative logarithm of the IC50 (pIC50) in test [3] is 7.78; in test [4], 7.42.

For the compound `Cc1cc(Nc2nc(Sc3ccc(NC(=O)CN4CC[C@@H](NC(=O)C(C)C)C4)cc3)nn3cccc23)n[nH]1`, the pKd in test [1] was 7.88; in test [2], 8.24. The pIC50 in test [3] was 7.33; in test [4], 6.94.

As to `Cc1cc(Nc2nc(Sc3ccc(NC(=O)CN4CC[C@@H]([S+]([O-])C(C)(C)C)C4)cc3)nn3cccc23)n[nH]1` (stereo not given in full), the pKd in test [1] was 8.55; in test [2], 8.51. The pIC50 was 8.47 in test [3] and 7.92 in test [4].

With `Cc1cc(Nc2nc(Sc3ccc(NC(=O)CN4CC[C@@H](C(=O)NC5CCC5)C4)cc3)nn3cccc23)n[nH]1`, the pKd is 8.38 in test [1] and 8.48 in test [2]. For the same compound, the pIC50 was 8.89 in test [3] and 8.03 in test [4].

As for `Cc1cc(Nc2nc(Sc3ccc(NC(=O)CN4CC[C@@H](OCCN5CCOCC5)C4)cc3)nn3cccc23)n[nH]1`, the pKd in test [1] is 7.96; in test [2], 8.18. For the same compound, the pIC50 in test [3] is 7.75; in test [4], 7.36.

`Cc1cc(Nc2nc(Sc3ccc(NC(=O)CN4CCC(C(=O)N5CCCC5)C4)cc3)nn3cccc23)n[nH]1` (racemic): the pKd in test [1] is 8.06; in test [2] it was 8.62. Also, the results for the pIC50 in test [3] and in test [4] were 8.54 and 8.05, respectively.

Regarding `Cc1cc(Nc2nc(Sc3ccc(NC(=O)CN4CC[C@@H](C(=O)N5CCCC5)C4)cc3)nn3cccc23)n[nH]1`, the pKd is 8.20 in test [1] and 8.60 in test [2]. Moreover, the pIC50 in test [3] is 8.66; in test [4], 8.20.

Regarding `Cc1cc(Nc2nc(Sc3ccc(NC(=O)CN4CCC(C(=O)C(C)(C)C)C4)cc3)nn3cccc23)n[nH]1` (racemic), the pKd in test [1] was 7.77; in test [2], 8.21. Moreover, the pIC50 in test [3] was 7.90; in test [4], 7.35.

With `Cc1cc(Nc2nc(Sc3ccc(NC(=O)CN4CC[C@@H](OC(C)(C)C)C4)cc3)nn3cccc23)n[nH]1`, the values for the pKd in test [1] and in test [2] were 7.60 and 8.44, respectively. Besides, the pIC50 was 8.59 in test [3] and 8.05 in test [4].

On to `Cc1cc(Nc2nc(Sc3ccc(NC(=O)CN4CC[C@@H](OCCCN5CCOCC5)C4)cc3)nn3cccc23)n[nH]1`, for which the pKd in test [1] is 8.29; in test [2], 8.43. Moreover, the results for the pIC50 in test [3] and in test [4] were 7.97 and 7.57, respectively.

Regarding `Cc1cc(Nc2nc(Sc3ccc(NC(=O)CN4CC[C@@H](C(=O)N5CCCCC5)C4)cc3)nn3cccc23)n[nH]1`, the pKd is 8.19 in test [1] and 8.54 in test [2]. Further, the figures for the pIC50 in test [3] and in test [4] were 8.49 and 8.00, respectively.

With `Cc1cc(Nc2nc(Sc3ccc(NC(=O)CN4CC[C@@H](NS(C)(=O)=O)C4)cc3)nn3cccc23)n[nH]1`, the pKd in test [1] was 7.91; in test [2], 8.49. The pIC50 in test [3] is 6.57; in test [4], 6.44.

In general, pKd refers to the negative decadic logarithm of the Kd, by convention in mol/L. By pIC50 is commonly meant the IC50 on a negative log10 scale, so that one unit is a factor of ten. High values mean a small IC50, low ones a large IC50.
